# Assays:
# Type in all cases: functional
# [1] = system: 786-0; experiment: Anticancer activity against human 786-0 cells after 48 hrs; conditions: 786-0, 48 h
# Outline: (§1)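 NCI Drug Evaluation Branch 60-cell-line screen across leukemia, melanoma, lung, colon, CNS, ovarian, renal, prostate and breast panels. The incubation period is 48 h. Parameters are derived from dose–response data: GI50 is the concentration giving 50% decrease in net growth, TGI is total growth inhibition, and LC50 is net 50% loss of initial cells. Values beyond the tested range are reported as greater or less than the maximum or minimum concentration.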
# [2] = system: A498; experiment: Anticancer activity against human A498 cells after 48 hrs; conditions: A498, 48 h; outline: as §1
# [3] = system: NCI-H522; experiment: Anticancer activity against human NCI-H522 cells after 48 hrs; conditions: NCI-H522, 48 h
# Outline: (§2)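 NCI 60-line panel protocol with a 48 h incubation. Per line: GI50 = concentration giving 50% decrease in net cell growth; TGI = total growth inhibition; LC50 = net 50% loss of initial cells. When the level was not reached or was exceeded, the value is given as greater or less than the highest or lowest concentration tested.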
# [4] = system: HCT-116; experiment: Anticancer activity against human HCT116 cells after 48 hrs; conditions: HCT-116, 48 h; outline: as §1
# [5] = system: UO-31; experiment: Anticancer activity against human UO31 cells after 48 hrs; conditions: UO-31, 48 h
# Outline: (§3)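 NCI ~60 human tumour cell line panel with a 48 h incubation. GI50 is the concentration giving a 50% fall in net growth, TGI gives total growth inhibition, and LC50 gives a net 50% loss of initial cells. An effect not reached or exceeded is reported as greater or less than the highest or lowest concentration tested.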
# [6] = system: SK-MEL-28; experiment: Anticancer activity against human SK-MEL-28 cells after 48 hrs; conditions: SK-MEL-28, 48 h; outline: as §2
# [7] = system: OVCAR-8; experiment: Anticancer activity against human OVCAR8 cells after 48 hrs; conditions: OVCAR-8, 48 h; outline: as §2
# [8] = system: U-251; experiment: Anticancer activity against human U251 cells after 48 hrs; conditions: U-251, 48 h; outline: as §3
# [9] = system: Rattus norvegicus; experiment: Antiinflammatory activity in Wistar rat assessed as inhibition of carrageenan-induced hind paw edema at 20 mg/kg, po administered 30 mins before carrageenan challenge measured after 3 hrs by plethysmometer
# Outline: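 Wistar rats of either sex, 150–175 g, fasted 16 h, n = 6 per group. Compound given orally at 20 mg/kg as a suspension in 1% CMC in water (10 mL/kg); controls got vehicle only. After 30 min, 0.1 mL of 1% carrageenan in saline was injected subplantar into the left hind paw. Paw volume was measured by plethysmometer at 0, 3 and 5 h. Inhibition = (1 − Vt/Vc) × 100, reported as mean ± SEM.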
# [10] = system: SK-OV-3; experiment: Anticancer activity against human SKOV3 cells after 48 hrs; conditions: SK-OV-3, 48 h; outline: as §2
# [11] = system: MOLT-4; experiment: Anticancer activity against human MOLT4 cells after 48 hrs; conditions: MOLT-4, 48 h; outline: as §2
# [12] = system: T47D; experiment: Anticancer activity against human T47D cells after 48 hrs; outline: as §3
# [13] = system: NCI-H226; experiment: Anticancer activity against human NCI-H226 cells after 48 hrs; conditions: NCI-H226, 48 h; outline: as §2
# [14] = system: CAKI-1; experiment: Anticancer activity against human Caki1 cells after 48 hrs; conditions: CAKI-1, 48 h; outline: as §1
# [15] = system: TK-10; experiment: Anticancer activity against human TK10 cells after 48 hrs; conditions: TK-10, 48 h; outline: as §3
# [16] = system: SR; experiment: Anticancer activity against human SR cells after 48 hrs; outline: as §2
# [17] = system: PC-3; experiment: Anticancer activity against human PC3 cells after 48 hrs; conditions: PC-3, 48 h; outline: as §2
# [18] = system: K562; experiment: Anticancer activity against human K562 cells after 48 hrs; conditions: K562, 48 h; outline: as §1
# [19] = system: SF-295; experiment: Anticancer activity against human SF295 cells after 48 hrs; conditions: SF-295, 48 h; outline: as §2
# [20] = system: COLO 205; experiment: Anticancer activity against human COLO205 cells after 48 hrs; conditions: COLO 205, 48 h; outline: as §1
# [21] = system: LOX IMVI; experiment: Anticancer activity against human LOXIMVI cells after 48 hrs; outline: as §1
# [22] = system: MDA-MB-231; experiment: Anticancer activity against human MDA-MB-231 cells after 48 hrs; conditions: MDA-MB-231, 48 h; outline: as §1
# [23] = system: NCI/ADR-RES; experiment: Anticancer activity against human NCI/ADR-RES cells after 48 hrs; outline: as §2
# [24] = system: HL-60(TB); experiment: Anticancer activity against human HL-60(TB) cells after 48 hrs; conditions: HL-60, 48 h
# Outline: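 NCI 60-cell-line panel protocol: cells exposed to compound for 48 h. Initial one-dose screen at 10⁻⁵ M. GI50 = concentration giving 50% decrease in net cell growth. TGI = concentration giving total growth inhibition. LC50 = concentration giving net 50% loss of initial cells at the end of incubation. A value not reached or exceeded is reported as greater or less than the highest or lowest concentration tested.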
# [25] = system: M14; experiment: Anticancer activity against human M14 cells after 48 hrs; conditions: M14, 48 h; outline: as §1
# [26] = system: NCI-H322M; experiment: Anticancer activity against human NCI-H322M cells after 48 hrs; outline: as §2
# [27] = system: OVCAR-5; experiment: Anticancer activity against human OVCAR5 cells after 48 hrs; conditions: OVCAR-5, 48 h; outline: as §2
# [28] = system: A549; experiment: Anticancer activity against human A549 cells after 48 hrs; conditions: A549, 48 h; outline: as §1
# [29] = read-out: LC50 (the source's name)
structure (smiles),measurement,setting,value
Cc1cc(O)c(C2=NN(c3ccc(S(N)(=O)=O)cc3)C(c3ccccc3Cl)C2)cc1Cl (stereo not given),GI50,[1],2.25 µM
same,TGI,[1],4.52 µM
same,CC50,[1]; [29],9.1 µM
same,GI50,[2],5.01 µM
same,TGI,[2],20.5 µM
same,CC50,[2]; [29],61.4 µM
same,GI50,[3],1.89 µM
same,LC50 (concentration killing 50% of initial cells),[3],8.33 µM
same,TGI,[3],3.97 µM
same,GI50,[4],1.76 µM
same,TGI,[4],3.15 µM
same,CC50,[4]; [29],5.61 µM
same,GI50,[5],2.66 µM
same,TGI,[5],16.2 µM
same,CC50,[5]; [29],48 µM
same,GI50,[6],3.39 µM
same,TGI,[6],12.3 µM
same,CC50,[6]; [29],52.9 µM
same,GI50,[7],2.94 µM
same,TGI,[7],11.2 µM
same,CC50,[7]; [29],> 100 µM
same,GI50,[8],2.25 µM
same,TGI,[8],5.02 µM
same,CC50,[8]; [29],36.9 µM
same,inhibition in vivo at 20 mg/kg,[9],55.3%
same,GI50,[10],3.63 µM
same,TGI,[10],10.4 µM
same,CC50,[10]; [29],32.3 µM
same,GI50,[11],4.04 µM
same,LC50,[11],> 100 µM
same,TGI,[11],> 100 µM
same,GI50,[12],2.81 µM
same,TGI,[12],10.3 µM
same,CC50,[12]; [29],82.3 µM
same,GI50,[13],3.03 µM
same,TGI,[13],9.44 µM
same,CC50,[13]; [29],> 100 µM
same,GI50,[14],1.78 µM
same,LC50 (concentration giving 50% net loss of initial cells),[14],8.95 µM
same,TGI,[14],3.99 µM
same,GI50,[15],2.64 µM
same,LC50,[15],33.9 µM
same,TGI,[15],5.86 µM
same,GI50,[16],2.97 µM
same,LC50 (concentration killing 50% of initial cells),[16],> 100 µM
same,GI50,[17],1.58 µM
same,TGI,[17],3.32 µM
same,CC50,[17]; [29],6.98 µM
same,GI50,[18],3.26 µM
same,LC50 (concentration killing 50% of initial cells),[18],> 100 µM
same,GI50,[19],1.59 µM
same,LC50 (concentration giving net 50% loss of initial cells),[19],6.34 µM
same,TGI,[19],3.18 µM
same,GI50,[20],1.81 µM
same,LC50 (concentration giving net 50% loss of initial cells),[20],6.03 µM
same,TGI,[20],3.31 µM
same,GI50,[21],1.78 µM
same,TGI,[21],3.21 µM
same,CC50,[21]; [29],5.8 µM
same,GI50,[22],2.14 µM
same,TGI,[22],4.52 µM
same,CC50,[22]; [29],9.52 µM
same,GI50,[23],2.7 µM
same,TGI,[23],6.85 µM
same,CC50,[23]; [29],38.8 µM
same,GI50,[24],3.44 µM
same,LC50,[24],> 100 µM
same,TGI,[24],100 µM
same,GI50,[25],1.85 µM
same,TGI,[25],3.43 µM
same,CC50,[25]; [29],6.39 µM
same,GI50,[26],2.19 µM
same,LC50 (net 50% loss of initial cells),[26],22 µM
same,TGI,[26],5.06 µM
same,GI50,[27],1.74 µM
same,LC50,[27],6.23 µM
same,TGI,[27],3.3 µM
same,GI50,[28],3.82 µM
same,LC50 (net 50% loss of initial cells),[28],> 100 µM
same,TGI,[28],19.3 µM

# — ChEMBL document CHEMBL1914430, “Synthesis of some new 1,3,5-trisubstituted pyrazolines bearing benzene sulfonamide as anticancer and anti-inflammatory agents” (Bioorg Med Chem Lett, 2011)
